Reference: ChEMBL document CHEMBL1126297, “Synthesis and evaluation of analogues of (Z)-1-(4-methoxyphenyl)-2-(3,4,5-trimethoxyphenyl)ethene as potential cytotoxic and antimitotic agents” (J Med Chem, 1992)

Key:
Type in all cases: functional
MCF7 = experiment: Cytotoxicity against human MCF-7 breast cancer cell line.; conditions: read-out: ED50 (the source's name)
Summary of the method: (§1)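 MTT colorimetric assay run in the Purdue Cell Culture Laboratory. Poorly water-soluble compounds were serially diluted in DMSO and added as 0.5 μL aliquots per well. Cells were incubated with compound for 6 days before MTT was added. […] The reported ED50 is the mean of two determinations.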

MLM [1] = experiment: Cytotoxicity against human MLM melanoma cell line.; conditions: read-out: ED50 (the source's name); summary of the method: as §1
SK-MEL-5 = experiment: Compound was evaluated for cytotoxicity against human SKMEL-5 melanoma cell line.; conditions: read-out: ED50 (the source's name); summary of the method: as §1
A549 = experiment: Compound was evaluated for cytotoxicity against human A-549 non-small cell lung cancer cell line.; conditions: read-out: ED50 (the source's name); summary of the method: as §1
HT-29 = experiment: Cytotoxicity against human HT-29 colon cell line.; conditions: read-out: ED50 (the source's name); summary of the method: as §1
Bos taurus = species: Bos taurus; experiment: Inhibition of tubulin polymerization
Summary of the method: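 Bovine brain tubulin, purified to electrophoretic homogeneity, was preincubated at 37 °C with a range of compound concentrations and then chilled on ice. GTP was added and polymerization followed at 37 °C by turbidity at 350 nm. Extent was read at 20 min against two controls per experiment, and IC50 was determined graphically. Actives were run in ≥3 independent assays, inactives (IC50 > 40 μM) in ≥2.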

MLM [2] = experiment: Compound was evaluated for cytotoxicity against human MLM melanoma cell line.; conditions: read-out: ED50; summary of the method: as §1

SMILES	IC50 (Bos taurus)	EC50 (MCF7)	EC50 (MLM [1])	EC50 (SK-MEL-5)	EC50 (A549)	EC50 (HT-29)	EC50 (MLM [2])
COc1ccc(/C=C/c2cc(OC)c(O[Si](C)(C)C(C)(C)C)c(OC)c2)cc1	> 40000 nM	> 25000 nM	> 25000 nM	> 25000 nM	> 25000 nM	> 25000 nM	
CCc1ccc(/C=C/c2cc(OC)c(OC)c(OC)c2)cc1	> 40000 nM	1200 nM	220 nM	170 nM	130 nM	110 nM	
COc1ccc2c(c1)CN1CCc3c(cc(OC)c(OC)c3OC)C1C2 (stereo unspecified)	> 40000 nM	> 25000 nM	> 25000 nM	> 25000 nM	> 25000 nM	> 25000 nM	
COc1cc(/C=C\c2ccc(C(C)(C)C)cc2)cc(OC)c1OC	> 40000 nM	1570 nM	4320 nM	210 nM	1020 nM	880 nM	
COc1ccc(/C=C(/C(=O)O)c2cc(OC)c(OC)c(OC)c2)cc1	> 40000 nM	12800 nM	> 25000 nM	9100 nM	13900 nM	8400 nM	
CCNC(=O)/C(=C/c1ccc(OC)cc1)c1cc(OC)c(OC)c(OC)c1	> 40000 nM	3700 nM	> 25000 nM	7050 nM	3400 nM	1800 nM	
COc1cccc2c1C(=O)c1c(O)c3c(c(O)c1C2=O)C[C@@](O)(C(=O)CO)C[C@@H]3O[C@H]1C[C@H](N)[C@H](O)[C@H](C)O1 [DOXORUBICIN]		31 nM		32 nM	29 nM	55 nM	130 nM
COc1ccc(/C=C\c2cc(OC)cc(OC)c2)cc1 [8Z-3,4',5-TRIMETHOXYSTILBENE]	3800 nM	160 nM	98 nM	420 nM	130 nM	340 nM	

Continued, in another order:

IC50 (Bos taurus)	SMILES	EC50 (MCF7)	EC50 (MLM [1])	EC50 (SK-MEL-5)	EC50 (A549)	EC50 (HT-29)	EC50 (MLM [2])
> 40000 nM	CCN(CC)CCOC(=O)/C(=C/c1ccc(OC)cc1)c1cc(OC)c(OC)c(OC)c1	2100 nM	> 25000 nM	2700 nM	1800 nM	2800 nM	
21000 nM	COc1cc(CCc2ccc(C)cc2)cc(OC)c1OC	220 nM	1400 nM	270 nM	180 nM	100 nM	
> 40000 nM	COC(=O)/C(=C/c1ccc(OC)cc1)c1cc(OC)c(OC)c(OC)c1	2000 nM	9600 nM	6400 nM	1100 nM	500 nM	
> 40000 nM	COc1ccc(/C(=C\c2cc(OC)c(OC)c(OC)c2)C(=O)O)cc1	1900 nM	> 25000 nM	2300 nM	5200 nM	5900 nM	
7400 nM	COc1ccc(C(=O)c2cc(OC)c(OC)c(OC)c2)cc1	1500 nM	1300 nM	1200 nM	1100 nM	1300 nM	
18000 nM	CCc1ccc(CCc2cc(OC)c(OC)c(OC)c2)cc1	160 nM	270 nM	47 nM	88 nM	16 nM	
> 40000 nM	COc1cc(CCc2ccc(SC)cc2)cc(OC)c1OC	200 nM	1300 nM	240 nM	150 nM	400 nM	
> 40000 nM	COc1ccc2c(ccc3cc(OC)c(OC)c(OC)c32)c1	> 25000 nM	> 25000 nM	> 25000 nM	> 25000 nM	> 25000 nM	
> 40000 nM	COc1cc(/C=C/c2ccc(C)cc2)cc(OC)c1OC	1900 nM	6300 nM	800 nM	1100 nM	900 nM	
